Data taken from ChEMBL document CHEMBL1132425, “Synthesis and antiviral activity of ethidium-arginine conjugates directed against the TAR RNA of HIV-1” (J Med Chem, 1999).

Assays:
PBMC [1] = assay: Cytotoxicity towards uninfected PBMC cell lines; type: functional; details: Homo sapiens
Method in brief: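 Uninfected PBMC incubated 7 days with compound; viability by colorimetric MTT assay. Triplicate per concentration, experiment repeated twice.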

MT4 [2] = assay: (§1) Cytotoxicity towards uninfected MT-4 cell lines; type: functional; details: Homo sapiens
Method in brief: (§2)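 Uninfected MT4 cells with graded compound levels; viability by MTT reduction to formazan. Triplicate per concentration, experiment run twice.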

CEM-SS [3] = assay: Anti-HIV-1 activity against CEM-SS cell lines; type: functional, cell-based; details: Homo sapiens
Method in brief: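 HIV-1 LAI (grown in CEM-SS) infecting CEM-SS cells kept in RPMI + 10% heat-treated FCS; 30-min adsorption, unbound virus washed off, then 5 days culture with graded compound concentrations. Virus output read as reverse transcriptase activity in supernatant. Triplicate per concentration, experiment run twice; IC50 from median-effect plot of dose-effect data.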

PBMC [4] = assay: (§3) Anti-HIV-1 activity against PBMC cell lines; type: functional, cell-based; details: Homo sapiens
Method in brief: (§4)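 Infected PBMC grown 7 days with graded compound concentrations after virus incubation; HIV-1 production measured as reverse transcriptase activity in culture supernatant. Triplicate per concentration, whole experiment done twice.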

CEM-SS [5] = assay: Cytotoxicity towards uninfected CEM-SS cell lines; type: functional; details: Homo sapiens
Method in brief: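 Uninfected CEM-SS cells exposed 5 days to varied compound concentrations; viability by MTT colorimetric test. CC50 is the concentration halving OD540, from median-effect dose analysis. Triplicate per concentration, experiment repeated twice.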

MT4 [6] = assay: (§5) Anti-HIV-1 activity against MT-4 cell lines; type: functional, cell-based; details: Homo sapiens
Method in brief: (§6)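 MT4 cells (RPMI + 10% heat-treated FCS) infected with HIV-1; protection from virus-induced cytopathicity read by MTT reduction to formazan by mitochondrial dehydrogenases. Triplicate per concentration, experiment repeated twice. Where inhibition stayed under 50%, the measured percentage is reported in parentheses.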

PBMC [7] = assay: as §3; type: functional, Homo sapiens; method in brief: as §4
MT4 [8] = assay: as §1; type: functional, Homo sapiens; method in brief: as §2
MT4 [9] = assay: as §5; type: functional; details: Homo sapiens; method in brief: as §6

Compound | CC50 (PBMC [1]) [µM] | CC50 (MT4 [2]) [µM] | IC50 (CEM-SS [3]) [µM] | IC50 (PBMC [4]) [µM] | CC50 (CEM-SS [5]) [µM] | IC50 (MT4 [6]) [µM] | Inhibition (PBMC [7]) [%] | Inhibition (MT4 [8]) [%] | CC50 (MT4 [9]) [µM]
COC(=O)C(CCCN=C(N)N)NC(=O)CCNC(=O)c1cccc(-c2c3cc(N)ccc3c3ccc(N)cc3[n+]2C)c1 (centres undefined) | 47 | 21 | 83 | 78 | 85 | > 100 |  |  | 
COC(=O)C(CCCN=C(N)N)NC(=O)CCCCCNC(=O)c1cccc(-c2c3cc(N)ccc3c3ccc(N)cc3[n+]2C)c1 (centres undefined) | > 100 | 60 | > 100 | 89 | > 100 | > 100 |  |  | 
C[n+]1c(-c2cccc(C(=O)NCCC(=O)NC(CCCN=C(N)N)C(=O)O)c2)c2cc(N)ccc2c2ccc(N)cc21 (centres undefined) | > 100 | 47 | > 100 | 73 | > 100 | > 100 |  |  | 
C[n+]1c(-c2cccc(C(=O)O)c2)c2cc(N)ccc2c2ccc(N)cc21 | 44 | 42 | 95 | 20 | > 100 | > 100 |  |  | 
C[n+]1c(-c2cccc(C(=O)NCCCCCC(=O)NC(CCCN=C(N)N)C(=O)O)c2)c2cc(N)ccc2c2ccc(N)cc21.[Cl-] (centres undefined) | > 100 | 59 | > 100 | > 100 | > 100 | > 100 | 40 |  | 
C[n+]1c(-c2cccc(C(=O)NCCCCCC(=O)NCCC(=O)NC(CCCN=C(N)N)C(=O)O)c2)c2cc(N)ccc2c2ccc(N)cc21 (centres undefined) | > 100 | > 100 | 2.4 | 2.5 | > 100 | 11 |  |  | 
COC(=O)C(CCCN=C(N)N)NC(=O)CCNC(=O)CCCCCNC(=O)c1cccc(-c2c3cc(N)ccc3c3ccc(N)cc3[n+]2C)c1.[Cl-] (centres undefined) | > 100 |  | 4.6 | 8.7 | > 100 | > 100 |  | 45 | > 100
